Measurements as given in the array DNA melting data of Ke et al. (doi:10.1101/2024.01.08.574731).

What was measured:
[1] = melting temperature; fluorescence melt of hairpins on a sequencing array, two-state fit, raised by 9.35 °C to match UV melts; details: sodium 0.088 M
Outline: (§1)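 Folding enthalpy and melting temperature were estimated with bootstrapped two-state fits and combined across four replicates by inverse-variance weighting, with fitted temperatures raised by 9.35 °C to match UV melts. The data were Cy3 fluorescence of library hairpins, with annealed Cy3 and quencher oligos, on a sequenced MiSeq flow cell in 50 mM Na-HEPES pH 8.0, 25 mM NaCl, imaged in 2.5 °C steps up to 60 °C and normalised to pre-quench Cy3 and control constructs.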

[2] = folding enthalpy; higher = less favourable; fluorescence melt of hairpins on a sequencing array, two-state fit; details: sodium 0.088 M
Outline: as §1

GCAGACTCGAAAGAGTGC (((..(((....)))))) gave a Tm [1] of 43.4 °C and a folding enthalpy [2] of -16 kcal/mol.
Work on GCAGAGCGAAAGCCCGGC ((.(.((....)).).)) yielded a Tm [1] of 44.8 °C and a folding enthalpy [2] of -17.9 kcal/mol.
For GCAGAGCGAAAGCTCAGC ((.((((....)))).)), the Tm [1] was 64.8 °C and the folding enthalpy [2] was -20.4 kcal/mol.
With GCAGAGCGAAAGCTCCGC ((.((((....)))).)) the Tm [1] was 61.1 °C and the folding enthalpy [2] was -16.8 kcal/mol.
With GCAGAGGGAAACCTCCAC (..((((....))))..) the Tm [1] was 25.4 °C and the folding enthalpy [2] was -13.7 kcal/mol.
For GCAGAGGGAAACCTCTGC (((((((....))))))), the Tm [1] was 67.9 °C and the folding enthalpy [2] was -46.2 kcal/mol.
Work on GCAGCAGGAAACCGCTGC (((((.(....).))))) yielded a Tm [1] of 58.1 °C and a folding enthalpy [2] of -41.3 kcal/mol.
In the case of GCAGCAGGAAACTGCCAC (..((((....))))..), the Tm [1] is reported as 31.6 °C and the folding enthalpy [2] is reported as -11 kcal/mol.
GCAGCATCGAAAGATTGC (((..(((....)))))) gave a Tm [1] of 33.9 °C and a folding enthalpy [2] of -16.9 kcal/mol.
GCAGCCACGAAAGTGTGC (((..(((....)))))) showed a Tm [1] of 40.2 °C and a folding enthalpy [2] of -12.5 kcal/mol.
With GCAGCCGAAAGGCACTGC ((((((....)))..))) the Tm [1] was 45.4 °C and the folding enthalpy [2] was -13.7 kcal/mol.
In the case of GCAGCCGAAAGGCATGC ((((((....))).))), the Tm [1] is reported as 62 °C and the folding enthalpy [2] is reported as -19.6 kcal/mol.
With GCAGCCGAAAGGCGATGC ((((((....)))..))) the Tm [1] was 53.2 °C and the folding enthalpy [2] was -14.2 kcal/mol.
Sequence GCAGCCGAAAGGCGTGC ((((((....))).))) has a Tm [1] of 65 °C and a folding enthalpy [2] of -16.5 kcal/mol.
Work on GCAGCCGAAAGGCGTTGC ((((((....)))..))) yielded a Tm [1] of 53.3 °C and a folding enthalpy [2] of -13.8 kcal/mol.
GCAGCGCGAAAGCACAGC ((.(.((....)).).)) gave a Tm [1] of 43.8 °C and a folding enthalpy [2] of -19.9 kcal/mol.
GCAGCGCGAAAGCAGTGC (((..((....))..))) showed a Tm [1] of 52.8 °C and a folding enthalpy [2] of -18.1 kcal/mol.
GCAGCGCGAAAGCGTCGC ((..(((....)))..)) gave a Tm [1] of 57.1 °C and a folding enthalpy [2] of -17.5 kcal/mol.
Sequence GCAGCGCGAAAGCTCAGC ((.(.((....)).).)) has a Tm [1] of 39.9 °C and a folding enthalpy [2] of -10.6 kcal/mol.
Work on GCAGCGCGAAAGCTTTGC (((..((....))..))) yielded a Tm [1] of 37.4 °C and a folding enthalpy [2] of -16.7 kcal/mol.
GCAGCGGGAAACTGCTGC (((((.(....).))))) gave a Tm [1] of 66 °C and a folding enthalpy [2] of -43.1 kcal/mol.
GCAGCTACGAAAGTATGC (((..(((....)))))) showed a Tm [1] of 36.1 °C and a folding enthalpy [2] of -15 kcal/mol.
Work on GCAGCTCGAAAGAGATGC (((.(((....))).))) yielded a Tm [1] of 68.6 °C and a folding enthalpy [2] of -42.1 kcal/mol.
For GCAGCTGGAAACAGCCGC ((.((((....)))).)), the Tm [1] was 50.6 °C and the folding enthalpy [2] was -29.3 kcal/mol.
With GCAGGACGAAAGTCGTGC (((.(((....))).))) the Tm [1] was 62.6 °C and the folding enthalpy [2] was -42.8 kcal/mol.
Sequence GCAGGAGGAAACTCCCGC ((.((((....)))).)) has a Tm [1] of 45.8 °C and a folding enthalpy [2] of -24.1 kcal/mol.
With GCAGGATCGAAAGATTGC (((..(((....)))))) the Tm [1] was 31.4 °C and the folding enthalpy [2] was -19.8 kcal/mol.
Work on GCAGGCCGAAAGGCTGC (((.(((....)))))) yielded a Tm [1] of 67.3 °C and a folding enthalpy [2] of -22.2 kcal/mol.
Work on GCAGGCGAAAGCCAATGC ((((((....)))..))) yielded a Tm [1] of 49.1 °C and a folding enthalpy [2] of -15.5 kcal/mol.
With GCAGGCGAAAGCCCATGC ((((((....)))..))) the Tm [1] was 41.4 °C and the folding enthalpy [2] was -13.2 kcal/mol.
For GCAGGCGAAAGCCCTGC ((((((....))).))), the Tm [1] was 65.6 °C and the folding enthalpy [2] was -19.2 kcal/mol.
In the case of GCAGGCGAAAGCCGTGC ((((((....))).))), the Tm [1] is reported as 62.8 °C and the folding enthalpy [2] is reported as -17.1 kcal/mol.
GCAGGCGAAAGCCTATGC ((((((....)))..))) showed a Tm [1] of 47.6 °C and a folding enthalpy [2] of -13.9 kcal/mol.
Sequence GCAGGGCGAAAGCACAGC ((.(.((....)).).)) has a Tm [1] of 56.8 °C and a folding enthalpy [2] of -20.6 kcal/mol.
Sequence GCAGGGCGAAAGCAGTGC (((..((....))..))) has a Tm [1] of 56.7 °C and a folding enthalpy [2] of -18.3 kcal/mol.
With GCAGGGCGAAAGCATTGC (((..((....))..))) the Tm [1] was 53 °C and the folding enthalpy [2] was -19.6 kcal/mol.
With GCAGGGCGAAAGCCAGGC ((..(((....)))..)) the Tm [1] was 60.1 °C and the folding enthalpy [2] was -19.3 kcal/mol.
